Common to all, as to format: functional
The subject of test [1] is Bacillus subtilis. As to the kind of experiment: Antimicrobial activity against Bacillus subtilis ATCC 6633 after 24 hrs using thiazoyl blue by agar overlay bioautography method. In outline:
(§1)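 Agar-overlay TLC bioautography. Stock samples (10 mg/mL) were serially diluted to 5.0, 1.0, 0.05 and 0.001 mg/mL, spotted on silica gel TLC plates and dried. Plates were overlaid with Sabouraud dextrose agar seeded with 24-h cultures and run in duplicate. Incubation was 24 h at 37 °C for S. aureus and E. coli, and 25 °C for B. subtilis, P. aeruginosa and C. albicans. Plates were then sprayed with MTT and incubated a further 4 h. MIQ was the lowest loading giving a white inhibition zone.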

For test [2], the system named is Staphylococcus aureus. As to the kind of experiment: Antimicrobial activity against Staphylococcus aureus ATCC 9144 after 24 hrs using thiazoyl blue by agar overlay bioautography method. In outline: as §1
Test [3] concerns Escherichia coli. As to the kind of experiment: Antimicrobial activity against Escherichia coli ATCC 11229 after 24 hrs using thiazoyl blue by agar overlay bioautography method. Put shortly: as §1
Test [4] deals with Candida albicans. As to the kind of experiment: Antimicrobial activity against Candida albicans ATCC 10231 after 24 hrs using thiazoyl blue by agar overlay bioautography method. Put shortly:
as §1

The subject of test [5] is Pseudomonas aeruginosa. Description: Antimicrobial activity against Pseudomonas aeruginosa NCTC 10332 after 24 hrs using thiazoyl blue by agar overlay bioautography method. In outline: as §1
Test [6] is described as follows: Antioxidant activity assessed as H2O2 scavenging activity at 12.5 to 250 ug/mL after 30 mins by spectrophotometric analysisic analysis. Put shortly:
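Hydrogen peroxide (32.7 mM in PBS, pH 7.4; 0.6 mL) was combined with 0.05–1 mL of 1 mg/mL extract or standard (gallic acid, ascorbic acid) and made up to 4 mL with water. A230 was read before and after 30 min. Background correction used buffer without peroxide. Percent scavenged = (A0 − A1)/A0 × 100.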

Test [7] has as its system Radical scavenging activity. As to the kind of experiment: Antioxidant activity assessed as DPPH radical scavenging activity after 30 mins by spectrophotometric analysisic analysis. In outline: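 Methanolic samples (0.005–0.5 mg/mL) were mixed 1:1 by volume with 2% DPPH and incubated in the dark at room temperature. Absorbance at 517 nm was read at 0.5, 1, 3, 6 and 24 h. Percent scavenged = (A_blank − A_sample)/A_blank × 100, with the blank being DPPH without sample. Ascorbic acid served as reference. Run in triplicate.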
(Loss of DPPH colour is used to gauge radical scavenging.)

Experimental findings from ChEMBL document CHEMBL1817655, “Tylosema esculentum extractives and their bioactivity” (Bioorg Med Chem, 2011) are described below.

One may read the EC50 as the concentration at which the effect is half-maximal.

Structures are written as SMILES. Values after ≈ are worked out from the molar mass of the structure shown.

On to `OC[C@H]1O[C@@](CO)(O[C@H]2O[C@H](CO)[C@@H](O)[C@H](O)[C@H]2O)[C@@H](O)[C@@H]1O` [SUCROSE], for which the MIC in test [1], in test [2], in test [3], in test [4] and in test [5] was 50 µg in each case.
Consider `O=C(O)c1ccc(O)c(O)c1` [PROTOCATECHUIC ACID], for which the MIC in test [1], in test [2], in test [3], in test [4] and in test [5] was 50 µg each time.
`O=C(O)c1cc(O)c(O)c(O)c1` [GALLIC ACID]: the MIC in test [1], in test [2], in test [3], in test [4] and in test [5] was 50 µg throughout. The Activity in test [6] was above 50%. Also, the EC50 in test [7] turned out to be 1.85 µg/mL (≈ 10.9 µM).
Regarding `O=C1C=C2C=C[C@@H](O)[C@H](O)[C@H]2O1` [GRIFFONILIDE], the MIC in test [1], in test [2], in test [3], in test [4] and in test [5] was 50 µg in each case.
Regarding `CCCCCCCCCCCCCCCCCCCCCC(=O)O` [BEHENIC ACID], the MIC in test [1], in test [2], in test [3], in test [4] and in test [5] was 50 µg throughout.
With `O=C1O[C@H]([C@@H](O)CO)C(O)=C1O` [ASCORBIC ACID], the Activity in test [6] is above 50%. The EC50 in test [7] came to 41.08 µg/mL (≈ 233 µM).
In the case of `CCO[C@@H]1[C@@H](O)[C@H](O)[C@@H](CO)O[C@@H]1O`, the MIC in test [1], in test [2], in test [3], in test [4] and in test [5] was 50 µg each time.
For `O=C(N[C@H](CO)[C@H](O)c1ccc([N+](=O)[O-])cc1)C(Cl)Cl` [CHLORAMPHENICOL], the MIC in test [1], in test [2], in test [3], in test [4] and in test [5] was 0.001 µg throughout.
On to `N#C/C=C1/C=C[C@@H](O)[C@H](O)[C@H]1O[C@@H]1O[C@H](CO)[C@@H](O)[C@H](O)[C@H]1O` [GRIFFONIN], for which the MIC in test [1], in test [2], in test [3], in test [4] and in test [5] was 50 µg throughout.
Regarding `CCCCCCCC/C=C\CCCCCCCC(=O)O` [OLEIC ACID], the MIC in test [1], in test [2], in test [3], in test [4] and in test [5] was 50 µg each time.
With `CC[C@H](CC[C@@H](C)[C@H]1CC[C@H]2[C@@H]3CC=C4C[C@@H](O)CC[C@]4(C)[C@H]3CC[C@]12C)C(C)C` [BETA-SITOSTEROL], the MIC in test [1], in test [2], in test [3], in test [4] and in test [5] was 50 µg each time.
